# ChEMBL document CHEMBL1122937, “[(Aminomethyl)arloxy]acetic acid esters. A new class of high-ceiling diuretics. 3. Variation in the bridge between the aromatic rings to complete mapping of the receptor” (J Med Chem, 1985)
# Calls of active or inactive are those of the source. No cut-off for these calls is given here.
# What was measured:
# [1] = Distribution coefficient in octanol-pH 7.0 phosphate buffer was measured at room temperature; format: physicochemical
# Rattus norvegicus [2] = assay: Natriuretic potency expressed as oral dose necessary to produce an excretion of 2 mequiv of Na+/kg in the rat urine during the 4 hr period after dosing; format: functional
# Outline: (§1)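 Rats were dosed orally in dose–response experiments. Urine volume, Na+, K+ and Cl- were measured. ED2 is the oral dose in mg/kg giving excretion of 2 mequiv Na+/kg in urine over the 4 h after dosing.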
# [3] = pKa value was evaluated; format: physicochemical
# Outline: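 UV absorption spectra were recorded in a buffer series spanning the pH range from fully protonated to fully deprotonated phenolic OH. Absorbance vs pH curves were fit by nonlinear regression, solving for the extinction coefficients of both forms and the pKa. For the amine pKa the buffers were extended to pH 12.0.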
# Rattus norvegicus [4] = assay: Natriuretic potency expressed as oral dose necessary to produce an excretion of 2 mequiv of Na+/kg in the rat urine during the 4 hr period after dosing; Inactive; format: functional, organism-based; outline: as §1
# Rattus norvegicus [5] = assay: Natriuretic potency expressed as oral dose necessary to produce an excretion of 2 mequiv of Na+/kg in the rat urine during the 4 h period after dosing; Inactive.; format: functional, organism-based; outline: as §1
logD [1],pKa [3],Structure (SMILES),ED2 (Rattus norvegicus [2]) [mg/kg],ED2 (Rattus norvegicus [4]),ED2 (Rattus norvegicus [5])
1.82,8.55,CCOC(=O)COc1ccc(Oc2ccc(O)c(CN)c2)c(Cl)c1Cl.Cl,0.8,–,–
–,–,CCOC(=O)COc1ccc(Sc2ccc(O)c(CN)c2)c(Cl)c1Cl.Cl,1,–,–
–,–,CCOC(=O)COc1ccc(-c2ccc(O)c(CN)c2)c(Cl)c1Cl,–,inactive,–
–,–,COC(=O)COc1ccc([S+]([O-])c2ccc(O)c(CN)c2)c(Cl)c1Cl.Cl (stereo unspecified),16.3,–,–
1.66,8.73,CCOC(=O)COc1ccc(Cc2ccc(O)c(CN)c2)c(Cl)c1Cl.Cl,7.5,–,–
0.3,7.34,CCOC(=O)COc1ccc(C(=O)c2ccc(O)c(CN)c2)cc1,–,–,–
–,–,CCOC(=O)COc1ccc(C(=O)C(=O)c2ccc(O)c(CN)c2)c(Cl)c1Cl,–,inactive,–
1.41,6.38,CCOC(=O)COc1ccc(C(=O)c2ccc(O)c(CN)c2)c(Cl)c1Cl.Cl,2.5,–,–
–,–,CCOC(=O)COc1ccc2c(-c3ccc(O)c(CN)c3)noc2c1Cl.Cl,35,–,–
–,–,CCOC(=O)COc1ccc(C(=O)Nc2ccc(O)c(CN)c2)c(Cl)c1Cl,–,inactive,–
–,–,CCOC(=O)COc1ccc(COc2ccc(O)c(CN)c2)c(Cl)c1Cl,–,inactive,–
1.25,6.67,CCOC(=O)COc1ccc(S(=O)(=O)c2ccc(O)c(CN)c2)c(Cl)c1Cl,–,–,inactive
